Compound activity: PubChem BioAssay, Sanford-Burnham Center for Chemical Genomics
An excerpt weighted towards active compounds, which were near 2.3% of everything screened.
Rpn11 block: Rpn11 (human) deubiquitinase inhibition; O00487; inhibition, % at 20 µM; human 26S proteasome, Ub4-pepOG fluorescence polarization; 20S core pre-blocked with epoxomicin; 0.59% of 360,000 active;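 active = inhibition at 20 µM, scaled to each plate's controls, above about 33%, limit read from the data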
Target sequence (O00487 whole entry, looked up): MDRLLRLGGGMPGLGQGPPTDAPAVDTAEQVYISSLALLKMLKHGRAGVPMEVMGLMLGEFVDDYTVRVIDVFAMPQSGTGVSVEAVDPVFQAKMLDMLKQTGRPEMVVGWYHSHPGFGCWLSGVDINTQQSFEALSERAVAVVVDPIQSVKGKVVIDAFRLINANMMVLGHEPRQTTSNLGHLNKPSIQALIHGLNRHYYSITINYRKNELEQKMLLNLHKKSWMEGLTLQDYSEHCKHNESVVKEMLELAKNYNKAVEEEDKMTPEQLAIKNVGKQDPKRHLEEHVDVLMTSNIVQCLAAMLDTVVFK
DNMT1 block: blocks human DNA methyltransferase DNMT1; DNMT1 molecular beacon, Hinp1I cleavage, fluorescence; inhibition (reported as % activation of signal), % at 10 µM; 0.83% of 360,000 active; AID 588458; in the data active = inhibition above about 50%
SUMO1 PPI mod: alters human SUMO1 binding to SIM partners; P63165; SUMO1 binding to a labelled peptide, TR-FRET, 1 h; inhibition, % at 20 µM; 0.33% of 360,000 active; AID 602429; in the data active = inhibition above about 37%
LMPTP inh: blocks human LMPTP phosphatase; recombinant LMPTP-A, OMFP fluorogenic substrate, fluorescence intensity; inhibition, % at 20 µM; 0.22% of 360,000 active;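 active = compounds that cut the enzyme signal by at least half of the control window in the single-dose screen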;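 note: plate controls were DMSO wells with enzyme plus substrate for no effect and substrate without enzyme for full effect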
Target sequence (P24666 whole entry, looked up): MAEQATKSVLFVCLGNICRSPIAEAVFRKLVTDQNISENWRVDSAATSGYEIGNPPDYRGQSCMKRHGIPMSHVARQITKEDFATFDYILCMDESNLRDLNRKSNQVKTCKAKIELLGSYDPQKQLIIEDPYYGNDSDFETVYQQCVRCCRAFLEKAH
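Assay system: LMPTP-A phosphatase enzyme | Input: 0.625 nM enzyme | Also added: Fluorogenic phosphatase substrate OMFP at 400 µM final | Compound dosing: One test concentration per compound, 20 µM, with 3% DMSO overall | Schedule: 50 min enzyme reaction at room temperature, protected from light | Signal: Fluorescence intensity | Benchmarks: no-enzyme and uninhibited controls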
Scp-1 inhibitor: Scp-1 (human) phosphatase inhibition. Q9GZU7. Recombinant Scp1, phosphopeptide, malachite green phosphate absorbance. inhibition, % at 20 µM. 0.88% of 340,000 active. AID 493091;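 active = inhibition above about 50% at 20 µM, limit read from the data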;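 note: plate controls were DMSO wells with enzyme for no effect and wells lacking enzyme for full effect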
Target sequence (Q9GZU7 76-261 limits assumed): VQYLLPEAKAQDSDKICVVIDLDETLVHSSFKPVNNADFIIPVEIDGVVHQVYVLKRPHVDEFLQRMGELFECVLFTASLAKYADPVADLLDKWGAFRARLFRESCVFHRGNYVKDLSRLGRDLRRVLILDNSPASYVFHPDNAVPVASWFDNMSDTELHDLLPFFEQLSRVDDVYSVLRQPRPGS
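Test system: SCP-1 catalytic domain; Buffer or medium: Acidic Tris acetate buffer with magnesium and detergent; Also added: Phosphorylated 17-residue peptide substrate; Compound: single 20 µM dose, 1% DMSO; Schedule: enzyme reaction 45 min at room temperature, colour 5 min, stabilisation 30 min; Signal: Phosphate-binding colour reagent, absorbance read at 630 nm.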
STEP inh: inhibitors of human striatal-enriched phosphatase STEP | P54829 | recombinant STEP, OMFP fluorogenic substrate, fluorescence | AID 588621 | inhibition, % at 20 µM | 0.25% of 360,000 active;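 active = inhibition at 20 µM, scaled per plate between control wells, above about 37%, limit read from the data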;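 note: 0% = DMSO with enzyme and substrate and 100% = substrate only without enzyme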
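Material: STEP (striatal-enriched tyrosine phosphatase) enzyme, cell-free; Compound dosing: 20 µM single dose in 1% DMSO; Technique: fluorescence read at 480 nm ex / 540 nm em; Times: reaction 20 min, ambient temperature; Medium: 50 mM Bis-Tris pH 6.0 with 2.5 mM DTT and 0.005% Tween 20; Also added: OMFP at 25 µM.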
Scp-1 conf: confirmation of human Scp-1 phosphatase inhibitors; 61% of 2,500 active; inhibition, % at 20 µM; recombinant SCP-1 catalytic domain, phosphate release, malachite green absorbance; shares compounds with Scp-1 inhibitor; AID 540281;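 note: plate controls were DMSO with enzyme for no effect and buffer wells lacking enzyme for full effect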
Scp-1 MG ctr: colorimetric interference in Scp-1 counter-screen. Colorimetric interference counterscreen, malachite green absorbance 630 nm. apparent inhibition (interference), % at 20 µM. AID 540313. shares compounds with Scp-1 inhibitor. 2,500 tested, under 10 active;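 note: compounds added after enzyme reaction finished so only phosphate colour detection is probed; plate controls were DMSO wells with completed Scp-1 reaction for no effect and substrate wells lacking enzyme for full effect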
Scp1 DSF: Scp-1 (human) binding by thermal shift. AID 540329. 25% of 1,500 active. Recombinant SCP1, Sypro Orange thermal shift Tm. shares compounds with Scp-1 inhibitor. thermal shift relative to vanadate control, % at 40 µM;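 active = substances whose mean melting-temperature shift, as a percentage of the reference inhibitor's shift, reaches about 5.3%, limit read from the data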;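 note: 0% = Tm of DMSO wells and 100% = Tm with sodium orthovanadate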
The depositor's hits bear a star; . = no result given.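 Rule for the calls, unless noted: active = inhibition of at least 30% at 20 µM; inactive = the rest.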

SMILES | Rpn11 block | DNMT1 block | SUMO1 PPI mod | LMPTP inh | Scp-1 inhibitor | STEP inh | Scp-1 conf | Scp-1 MG ctr | Scp1 DSF
C=CCn1c(SCC(=O)NCC2CCCO2)nnc1-c1ccncc1 (stereo unspecified) | -1 | 7 | 4 | 0 | 2 | -1 | . | . | .
CCc1nc(NCCCCCO)c2nnn(Cc3ccccc3F)c2n1 | -7 | -3 | -2 | 1 | -2 | 1 | . | . | .
CCN(CC(=O)NC1CCCCC1)S(=O)(=O)c1ccc(Cl)cc1 | 6 | 4 | 1 | 1 | 63* | 1 | -8 | -6 | .
CC1(C)CC(CCC(=O)NC(=S)Nc2ccccc2Cl)C(=O)O1 (stereo unspecified) | 2 | 2 | 3 | -1 | -9 | -1 | -10 | -16 | .
O=C(CSc1ccc(Br)cc1)Nc1ccccc1N1CCOCC1 | -2 | -2 | 1 | 2 | 3 | 1 | . | . | .
O=C(c1ccccc1F)N1N=C(C(F)(F)F)CC1(O)c1ccccc1 (stereo unspecified) | -2 | 2 | 3 | 0 | . | 2 | . | . | .
O=C(N/N=C/c1ccc(OCCCF)cc1)c1ccc(C(F)(F)F)cc1 | 15 | 28 | 2 | 30 | 93* | 25 | 64* | -19 | -13
COC(=O)c1ccn(CC(=O)NC2CCCCC2)n1 | -12 | 9 | 1 | 1 | 66* | 4 | 48* | -3 | -3
O=C(NNS(=O)(=O)c1ccccc1)c1cc2cc3ccccc3nc2s1 | -1 | 0 | 1 | 0 | -2 | 1 | . | . | .
O=C(CN1CCCCC1)Nc1cc(S(=O)(=O)N2CCOCC2)ccc1N1CCCC1 | -2 | -2 | 3 | -1 | -8 | 3 | . | . | .
N=C1S/C(=C\c2ccco2)C(=O)N1c1ccc2c(c1)OCO2 | 9 | 9 | 2 | 28 | 79* | 13 | 46* | -16 | -3
COc1ccc(S(=O)(=O)Nc2ccc3c(c2)C(=O)N([C@H](C)CO)C[C@H](C)[C@@H](CN(C)S(=O)(=O)c2ccc(OC)cc2)O3)cc1 | 2 | -8 | 2 | -1 | 66* | 1 | 14 | 2 | .
NC(=S)N=Nc1c(O)[nH]c2ccc(F)cc12 | 5 | -2 | -12 | -1 | -3 | 2 | . | . | .
c1cncc(CN=C2Nc3ccccc3CS2)c1 | -1 | 3 | 3 | 0 | 69* | 0 | -12 | -12 | .
O=C(O)c1cccc(NC(=S)NC(=O)c2ccc(-c3ccc(Cl)cc3)o2)c1 | 14 | 0 | -3 | 1 | 15 | 3 | . | . | .
O=C(O)CSc1ncnc2scc(-c3ccccc3)c12 | 1 | 1 | -2 | 1 | -5 | -2 | . | . | .
Cc1ccc(NC(=O)c2noc3c2CCc2ccccc2-3)cc1 | 0 | 0 | -3 | 1 | 56* | -1 | -16 | -15 | .
CC(=O)c1ccc(NC(=O)CSc2ccsc2[N+](=O)[O-])cc1 | -8 | 27 | -1 | 12 | 72* | 2 | 64* | -13 | 7.1*
Cc1ccc(S(=O)(=O)Nc2csc(C)c2C(=O)O)cc1 | . | . | . | . | 61* | . | 59* | -5 | 15*
Nn1c(SCC(=O)NC(=O)NCc2ccco2)nnc1-c1ccc(OC(F)F)cc1 | -7 | 49 | 4 | 7 | 63* | -4 | 54* | -22 | 3
Cc1nnc(SCC(=O)Nc2nsc(-c3ccc(Cl)cc3)n2)s1 | 13 | 45 | -9 | 3 | 70* | 13 | 43* | -15 | -9
COc1cccc(/C=N/NC(=O)c2cc3c(OC)cccc3[nH]2)c1OC | -8 | -9 | -2 | 0 | 13 | 1 | . | . | .
CC(=O)N(c1ccccc1)c1c(F)c(F)c(F)c(F)c1F | -6 | 0 | -1 | -1 | 61* | -2 | -8 | -13 | .
CCCN(CCC)CCNC(=O)c1cc2c(=O)n(C)c3ccccc3c2n1C | 7 | 3 | 5 | 2 | 90* | 1 | -8 | -8 | .
O=C(Cn1cnnn1)Nc1ccccc1Cc1ccccc1 | -1 | 1 | -1 | -1 | -2 | -3 | . | . | .
SMILES | Rpn11 block | DNMT1 block | SUMO1 PPI mod | LMPTP inh | Scp-1 inhibitor | STEP inh | Scp-1 conf | Scp-1 MG ctr | Scp1 DSF
COc1cccc(-c2cc(C(F)(F)F)nc(-n3cc(C)cn3)n2)c1 | -1 | -1 | 2 | 1 | 55* | 1 | -15 | -17 | .
C/C(=N\N(c1ccccc1)c1ccccc1)c1ccco1 | -2 | 2 | 1 | 1 | -7 | 0 | . | . | .
COc1ccc(NS(=O)(=O)c2cccc(C(=O)N/N=C/c3c(F)c(F)c(F)c(F)c3F)c2)cc1 | 0 | -4 | -5 | 21 | 75* | 0 | 52* | -5 | 7.3*
CCOC(=O)CN1C(=O)N[C@@H](c2cccs2)C(C(=O)OC)=C1C | -5 | 3 | 1 | -1 | 58* | 3 | -6 | -9 | .
CC(Nc1cc(N2CCN(C(=O)C(C)(C)C)CC2)ccc1[N+](=O)[O-])c1ccccc1 (stereo unspecified) | -5 | -4 | -19 | 6 | 53* | 3 | -21 | -24 | .
N#Cc1c(-c2ccccc2)cc(C2CC2)nc1N | -6 | -3 | -1 | 1 | -4 | -2 | . | . | .
Cc1cc(C)c2c(=O)[nH]c(SCC(=O)NCCc3ccccc3)nc2n1 | -7 | 1 | 3 | -2 | 67* | 0 | -12 | -12 | .
CCc1ccccc1NC(=O)CNC(=O)CCc1nc2sc3c(c2c(=O)[nH]1)CCCC3 | 24 | 40 | 9 | 10 | 70* | 7 | 66* | -18 | -3
Cc1cc(C)c(S(=O)(=O)NCCSCc2ccco2)c(C)c1 | -3 | 12 | 4 | 3 | 53* | 2 | -8 | -17 | .
O=c1ccn2c(n1)SC(c1ccccc1)C2 (stereo unspecified) | -5 | 12 | -2 | -1 | . | 1 | . | . | .
